For data set [1], the system named is E. coli K12. Description: MIC assay in E. coli K12 in iron-deficient. The conditions noted are these: Escherichia coli, K12, 18 h, read-out: MIC90 (+DP). Type of data set: cell-based.
For another data set, the system named is S. aureus RN4220. The data set can be described thus: Growth inhibition. The conditions noted are these: for MIC90: Staphylococcus aureus, RN4220, 18 h, read-out: MIC90 S. aureus RN4220. Type of data set: cell-based, Staphylococcus aureus.
For data set [2], the system named is E. coli K12. Description: Challenge MIC assay in E. coli with 100-fold excess Fe-siderophore. Type of data set: cell-based, Escherichia coli. Particulars: for MIC90: Escherichia coli, K12, 18 h, read-out: MIC90 (+DP, +100× Fe siderophore).
In a further data set the test system is P. aeruginosa PA01. Description: Growth inhibition. It is filed as cell-based, Pseudomonas aeruginosa. The conditions noted are these: for MIC90: Pseudomonas aeruginosa, PA01, 18 h, read-out: MIC90 P. aeruginosa PA01. An outline of the steps:
(§1)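 Broth microdilution in cation-adjusted Mueller–Hinton II broth made iron-deficient with 2,2′-bipyridine. Test compound stock was 0.3 mM in sterile water, with concentration verified by ICP-OES/UV–vis. Serial dilutions gave a final range of 0.3 × 10−4 to 1.56 × 10−12 M, with diluted inoculum added. Ciprofloxacin served as comparator. Incubation was 18 h at 37 °C with absorbance read. MIC was the lowest concentration giving ≥90% growth inhibition relative to negative-control wells.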

The test system of a further data set is K. pneumoniae CRE-11. Description: Growth inhibition. Type of data set: cell-based, Klebsiella pneumoniae. Particulars: for MIC90: Klebsiella pneumoniae, CRE11, 18 h, read-out: MIC90 K. pneumoniae CRE-11. An outline of the steps:
as §1

The subject of a further data set is E. coli AN193. The data set can be described thus: MIC assay in E. coli AN193. It is filed as cell-based, Escherichia coli. Particulars: E. coli AN193 carrying a mutation of the FhuA gene; compared with wt E. coli K12.
Data set [3] in a line: Biodistribution of 67Ga complexes in naive mice. Particulars: naive female CBJ mice (n = 3), intravenous, 0.8–1.2 MBq, 1 h p.i. It is filed as in vivo. Put shortly:
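Naive female CBJ mice (8–10 weeks) received 0.8–1.2 MBq of 67Ga complex via tail-vein catheter. The complex was formed from 67GaCl3 (derived from 67Ga-citrate) and ligand in HEPES at pH 7.4, with labelling checked by radio-HPLC. A 67Ga-citrate group was also dosed. At 1 h p.i. mice were killed, organs harvested and gamma-counted (% ID/g), and urine metabolites analysed by radio-HPLC.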

The conditions of data set [4]: cited from earlier work.

The values that follow come from PMC6943944 (Journal of medicinal chemistry, 2019).

By MIC90 is commonly meant an inhibitory concentration at the 90% level, which refers to growth in some studies and to a panel of isolates in others.

In brackets after ≈: the same amount, converted by molar mass. A value given as a limit tells only on which side of the number the result lay.

As for `CC(=O)N(O)CCCC(N)C(=O)NC(CCCN(O)C(C)=O)C(=O)NC(CCCN(O)C(C)=O)C(=O)NCCC(=O)N1CCN(c2cc3c(cc2F)c(=O)c(C(=O)O)cn3C2CC2)CC1` (centres unmarked) [apo D2, 7-[4-(3-{5-[N-Acetyl(hydroxyamino)]-2-{5-[N-acetyl(hydroxyamino)]-2-{5-[N-acetyl(hydroxyamino)]-2-aminovalerylamino}-valerylamino}valerylamino}propionyl)-1-piperazinyl]-1-cyclopropyl-6-fluoro-4-oxo-1H-quinoline-3-carboxylic Acid], the MIC90 was 0.23 µM (≈ 0.211 µg/mL) in the data set on E. coli K12 [1]; 15 µM (≈ 13.8 µg/mL) in the data set on S. aureus RN4220; greater than 100 µM in the data set on E. coli K12 [2]; 7.5 µM (≈ 6.89 µg/mL) in the data set on P. aeruginosa PA01; greater than 100 µM in the data set on K. pneumoniae CRE-11. For the same compound, in the data set with E. coli AN193, the “growth inhibitory activity in E. coli AN193 (in words)” value is on record as “completely muted”.
`O=C(O)c1cn(C2CC2)c2cc(N3CCNCC3)c(F)cc2c1=O` [ciprofloxacin]: the MIC90 in the data set on E. coli K12 [1] came to 0.2 µM (≈ 0.0663 µg/mL); with S. aureus RN4220, 1.9 µM (≈ 0.63 µg/mL); in the data set with E. coli K12 [2] it was 0.23 µM (≈ 0.0762 µg/mL); in the data set on P. aeruginosa PA01, 0.94 µM (≈ 0.311 µg/mL); with K. pneumoniae CRE-11, 3.12 µM (≈ 1.03 µg/mL). Moreover, in the data set with E. coli K12 [2] (E. coli, challenge MIC assay), the “impact of 100× Fe–DFO or 100× Fe–LDFC on potency (in words)” value was “no impact”.
As to `O=C([O-])CC(O)(CC(=O)[O-])C(=O)[O-].[67Ga+3]` [^67Ga-citrate], in data set [3], the “clearance route from biodistribution (in words)” value was “predominantly renal clearance”.
In the case of `CC(=O)N(O)CCCCCNC(=O)CCC(=O)N(O)CCCCCNC(=O)CCC(=O)N(O)CCCCCN` [desferrioxamine (DFO), desferrioxamine], the “log Ka of the gallium complex” value in data set [4] is 28.65.
In the case of albomycin [Fe-D3 (albomycin)], the “MIC90 S. aureus RN4220” value with S. aureus RN4220 (wild-type S. aureus RN4220, iron-limiting conditions, 37 °C, 18 h) came to 0.94 µM. Moreover, in the data set on P. aeruginosa PA01 (wild-type P. aeruginosa PA01, iron-limiting conditions, 37 °C, 18 h), the “MIC90 P. aeruginosa PA01” value was greater than 30 µM. In addition, the “MIC90 K. pneumoniae CRE-11” value with K. pneumoniae CRE-11 (carbapenem resistant K. pneumoniae CRE-11, iron-limiting conditions, 37 °C, 18 h) is 0.00023 μM. In addition, the “growth inhibitory activity in K. pneumoniae (in words)” value in the data set on K. pneumoniae CRE-11 (carbapenem resistant K. pneumoniae, iron-limiting conditions) was “exceptional potency”. Moreover, the “growth inhibitory activity in E. coli AN193 (in words)” value in the data set on E. coli AN193 is reported as “completely muted”.
On to `CC(=O)N(O)CCCCCNC(=O)CCC(=O)N(O)CCCCCNC(=O)CCC(=O)N(O)CCCCCNC(=O)CCC(=O)N1CCN(c2cc3c(cc2F)c(=O)c(C(=O)O)cn3C2CC2)CC1` [apo D1, 7-{4-[4-(5-{N-4-[5-(N-4-{5-[N-Acetyl-(hydroxyamino)]pentylamino}−4-oxobutyry(hydroxyamino))pentyl-amino]-4-oxobutyryl(hydroxyamino)}pentylamino)-4-oxobutyryl]-1-piperazinyl}−1-cyclopropyl-6-fluoro-4-oxo-1H-quinoline-3-carboxylic Acid], for which the “growth inhibitory activity in E. coli AN193 (in words)” value in the data set with E. coli AN193 was “retain comparable MIC values”.
